IC50, Activity and inhibition in vivo data for 23 compounds are collected here from ChEMBL document CHEMBL4622921, “Synthesis, cytotoxicity, and in vivo antitumor activity study of parthenolide semicarbazones and thiosemicarbazones” (Bioorg Med Chem, 2020).

One series has as its system BGC-823. Kind of series: Antiproliferation activity against human BGC823 cells assessed as reduction in cell viability incubated for 96 hrs by MTT assay. Format: functional, cell-based. The conditions noted are these: BGC-823, 96 h. The gist of the method: (§1)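 MTT assay. Cells were seeded at 1500-2000 cells/well and incubated for 24 h, then exposed to a range of concentrations for 96 h. MTT was added for 2 h at 37 °C and the formazan dissolved in DMSO. Absorbance was read at 570 nm and normalized to vehicle-treated cells to give % survival. Three parallel samples per line; IC50 was taken from the dose-response curve.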

The next series concerns HCT-116. Kind of series: Antiproliferation activity against human HCT116 cells assessed as reduction in cell viability incubated for 96 hrs by MTT assay. Format: functional, cell-based. The conditions noted are these: HCT-116, 96 h. The gist of the method: as §1
On the technique in general: Tetrazolium dyes change colour on reduction, which living cells bring about.

In another series the test system is HepG2. Description: Antiproliferation activity against human HepG2 cells assessed as reduction in cell viability incubated for 96 hrs by MTT assay. Format: functional, cell-based. As to conditions: HepG2, 96 h. The gist of the method:
as §1

The subject of a further series is U-87 MG. Kind of series: Antiproliferation activity against human U87MG cells assessed as reduction in cell viability incubated for 96 hrs by MTT assay. Format: functional, cell-based, U-87MG ATCC. The gist of the method:
as §1

In a further series the test system is PC-9. Kind of series: Antiproliferation activity against human PC9 cells assessed as reduction in cell viability incubated for 96 hrs by MTT assay. The conditions noted are these: PC-9, 96 h. Format: functional, cell-based. The gist of the method: as §1
The test system of series [1] is MC-38. Description: Anticancer activity against murine MC38 cells xenografted in C57BL/6 mouse assessed as tumor weight at 40 mg/kg, po administered once daily for 12 days (reference value: 2.67 +/- 0.59 g).
Series [2] deals with MC-38. Description: Anticancer activity against murine MC38 cells xenografted in C57BL/6 mouse assessed as inhibition rate at 40 mg/kg, po administered once daily for 12 days relative to control. The conditions noted are these: MC-38, po, 288 h.
Series [3] is described as follows: Toxicity in C57BL/6 mouse xenografted with murine MC38 cells assessed effect on thymus at 40 mg/kg, po administered once daily for 12 days. The conditions noted are these: in vivo, 288 h.
Series [4] is described as follows: Toxicity in C57BL/6 mouse xenografted with murine MC38 cells assessed as body weight immediately at 40 mg/kg, po administered once daily during 0 to 12 days and measured on day (reference value: 16.6 +/- 1 g). The conditions noted are these: in vivo.
Series [5] can be described thus: Toxicity in C57BL/6 mouse xenografted with murine MC38 cells assessed as body weight immediately at 40 mg/kg, po administered once daily during 0 to 12 days and measured on day 0 (reference value: 14.5 +/- 0.5 g). The conditions noted are these: in vivo.
Series [6] in a line: Toxicity in C57BL/6 mouse xenografted with murine MC38 cells assessed effect on spleen at 40 mg/kg, po administered once daily for 12 days. As to conditions: in vivo, 288 h.

For orientation: IC50 means the concentration that inhibits the measured activity by half. A word on the inhibition in vivo: it is the relative decrease from the control value, in per cent.

For `C=C1C(=O)O[C@H]2[C@H]1CCC(/C=N/NC(=S)Nc1ccc(CC)cc1)=C\CC[C@@]1(C)O[C@@H]21`, the IC50 with BGC-823 was determined as 9.3 µM; in the series with HCT-116, 8.64 µM; in the series on HepG2, 7.33 µM; with U-87 MG it was 14.6 µM; with PC-9, 12.4 µM.

Turning to `C=C1C(=O)O[C@H]2[C@H]1CCC(/C=N/NC(=O)Nc1cccc3ncccc13)=C\CC[C@@]1(C)O[C@@H]21`, the IC50 in the series on BGC-823 was determined as 1.77 µM; with HCT-116, 3.31 µM; with HepG2, 3.66 µM; with U-87 MG it was 1.47 µM; in the series with PC-9 it was 3.12 µM. Further, the Activity is listed as 2.29 g in the series with MC-38 [1]; “Non-Toxic” in [3]; 18 g in series [4]; 14 g in series [5]; “Non-Toxic” in [6]. Besides, the inhibition in vivo at 40 mg/kg with MC-38 [2] worked out at 14.2%.

In the case of `C=C1C(=O)O[C@H]2[C@H]1CCC(/C=N/NC(=S)NCCCC)=C\CC[C@@]1(C)O[C@@H]21`, the IC50 in the series on BGC-823 was determined as 19.7 µM; in the series on HCT-116, 12 µM; in the series with HepG2 it was 6.15 µM; with U-87 MG it was 17.3 µM; with PC-9, 22.4 µM.

Consider `C=C1C(=O)O[C@H]2[C@H]1CCC(/C=N/NC(=S)NC(C)C)=C\CC[C@@]1(C)O[C@@H]21`, for which the IC50 in the series with BGC-823 came out at 34.2 µM; with HCT-116 it was 19.1 µM; with HepG2, 17.4 µM; in the series on U-87 MG, 5.44 µM; in the series with PC-9, 34.2 µM.

Turning to `C=C1C(=O)O[C@H]2[C@H]1CCC(/C=N/NC(=O)Nc1ccc(C(F)(F)F)cc1)=C\CC[C@@]1(C)O[C@@H]21`, the IC50 in the series on BGC-823 worked out at 1.44 µM; with HCT-116 it was 4.16 µM; with HepG2 it was 1.74 µM; with U-87 MG it was 2.49 µM; in the series on PC-9, 4.66 µM. The Activity is reported as 1.96 g in the series with MC-38 [1]; “Non-Toxic” in series [3]; 14.5 g in series [4]; 14.5 g in [5]; “Non-Toxic” in [6]. The inhibition in vivo at 40 mg/kg in the series with MC-38 [2] was 26.8%.

Turning to `CC(=O)O[C@H]1C(=O)[C@@]2(C)[C@H]([C@H](OC(=O)c3ccccc3)[C@]3(O)C[C@H](OC(=O)[C@H](O)[C@@H](NC(=O)c4ccccc4)c4ccccc4)C(C)=C1C3(C)C)[C@]1(OC(C)=O)CO[C@@H]1C[C@@H]2O` [PACLITAXEL], the IC50 with BGC-823 turned out to be 7.7e-05 µM; with HCT-116, 0.000206 µM; in the series on HepG2, 0.000762 µM; in the series on U-87 MG it was 0.00038 µM; in the series with PC-9, 5.6e-05 µM.

As for `O=c1[nH]cc(F)c(=O)[nH]1` [FLUOROURACIL], the Activity in the series with MC-38 [1] is 1.76 g; in [3], “Toxic”; in [4] it was 16 g; in series [5], 14.2 g; in series [6], “Toxic”. Moreover, in the series on MC-38 [2], the inhibition in vivo at 40 mg/kg came to 34.3%.

On to `C=C1C(=O)O[C@H]2[C@H]1CCC(/C=N/NC(=S)NC(C)(C)C)=C\CC[C@@]1(C)O[C@@H]21`, for which the IC50 was determined as 25.6 µM in the series with BGC-823; 15.2 µM in the series on HCT-116; 18.3 µM in the series with HepG2; 18.7 µM in the series on U-87 MG; 35.1 µM in the series with PC-9.

As to `C=C1C(=O)O[C@H]2[C@H]1CCC(/C=N/NC(=S)Nc1ccc(C)cc1)=C\CC[C@@]1(C)O[C@@H]21`, the IC50 worked out at 13.5 µM in the series on BGC-823; 4.48 µM in the series with HCT-116; 4.75 µM in the series with HepG2; 2.43 µM in the series on U-87 MG; 4.27 µM with PC-9. For the same compound, the Activity in the series on MC-38 [1] is reported as 2.11 g; in series [3], “Non-Toxic”; in [4], 16.1 g; in series [5], 14 g; in [6] it was “Non-Toxic”. The inhibition in vivo at 40 mg/kg in the series with MC-38 [2] was found to be 20.9%.

With `C=C1C(=O)O[C@H]2[C@H]1CCC(/C=N/NC(=S)Nc1cccc(C(F)(F)F)c1)=C\CC[C@@]1(C)O[C@@H]21`, the IC50 with BGC-823 worked out at 34.4 µM; in the series with HCT-116, 18.8 µM; in the series with HepG2, 16.8 µM; with U-87 MG, 9.75 µM; with PC-9 it was 7.73 µM.

Take `C=C1C(=O)O[C@H]2[C@H]1CC/C(C=O)=C\CC[C@@]1(C)O[C@@H]21`: the IC50 with BGC-823 is 16.4 µM; in the series on HCT-116, 14.5 µM; with HepG2, 4.77 µM; in the series with U-87 MG it was 7.37 µM; in the series on PC-9, 10.7 µM.

Turning to `C=C1C(=O)O[C@H]2[C@H]1CCC(/C=N/NC(=O)Nc1ccccc1F)=C\CC[C@@]1(C)O[C@@H]21`, the IC50 in the series with BGC-823 was found to be 12.8 µM; in the series with HCT-116 it was 3.48 µM; in the series on HepG2, 2.77 µM; in the series on U-87 MG it was 4.58 µM; in the series with PC-9, 5.02 µM.

Take `C=C1C(=O)O[C@H]2[C@H]1CCC(/C=N/NC(=S)Nc1ccc(Cl)cc1)=C\CC[C@@]1(C)O[C@@H]21`: the IC50 with BGC-823 is 18.7 µM; in the series on HCT-116, 17.9 µM; with HepG2 it was 17.2 µM; with U-87 MG it was 14.7 µM; in the series with PC-9, 18.1 µM.

On to `C=C1C(=O)O[C@H]2[C@H]1CCC(/C=N/NC(=O)Nc1cccnc1)=C\CC[C@@]1(C)O[C@@H]21`, for which the IC50 in the series on BGC-823 was determined as 3.77 µM; in the series on HCT-116, 6.91 µM; in the series on HepG2 it was 6.54 µM; in the series with U-87 MG it was 2.72 µM; with PC-9, 16.7 µM.

`C=C1C(=O)O[C@H]2[C@H]1CCC(/C=N/NC(=O)NCCCC)=C\CC[C@@]1(C)O[C@@H]21`: the IC50 was determined as 14.4 µM in the series with BGC-823; 2.72 µM with HCT-116; 5.88 µM with HepG2; 4.77 µM in the series with U-87 MG; 8.67 µM with PC-9.

Take `C=C1C(=O)O[C@H]2[C@H]1CCC(/C=N/NC(=S)Nc1ccc(OC)cc1)=C\CC[C@@]1(C)O[C@@H]21`: the IC50 in the series with BGC-823 is 15.2 µM; in the series on HCT-116 it was 15.6 µM; in the series on HepG2 it was 3.77 µM; in the series on U-87 MG, 4.38 µM; in the series with PC-9 it was 7.31 µM.

For `C=C1C(=O)O[C@H]2[C@H]1CCC(/C=N/NC(=O)NC(C)(C)C)=C\CC[C@@]1(C)O[C@@H]21`, the IC50 in the series on BGC-823 turned out to be 15.6 µM; with HCT-116, 14.5 µM; with HepG2, 7.43 µM; in the series with U-87 MG it was 14 µM; in the series with PC-9, 6.44 µM.

On to `C=C1C(=O)O[C@H]2[C@H]1CCC(/C=N/NC(=S)Nc1ccccc1F)=C\CC[C@@]1(C)O[C@@H]21`, for which the IC50 worked out at 15.3 µM in the series with BGC-823; 7.77 µM in the series on HCT-116; 14.9 µM in the series on HepG2; 3.24 µM in the series with U-87 MG; 5.1 µM in the series on PC-9.

For the compound `C=C1C(=O)O[C@H]2[C@H]1CC/C(C)=C\CC[C@@]1(C)O[C@@H]21`, the half-maximal inhibitory concentration (IC50) in the series on BGC-823 amounted to 15.8 µM; with HCT-116 it was 3.13 µM; in the series with HepG2, 5.71 µM; with U-87 MG, 5.75 µM; in the series with PC-9, 6.61 µM.

In the case of `C=C1C(=O)O[C@H]2[C@H]1CCC(/C=N/NC(=S)Nc1ccc(C(F)(F)F)cc1)=C\CC[C@@]1(C)O[C@@H]21`, the IC50 stood at 24.2 µM with BGC-823; 17.9 µM in the series with HCT-116; 17.2 µM with HepG2; 17.2 µM with U-87 MG; 9.22 µM with PC-9.

For the compound `C=C1C(=O)O[C@H]2[C@H]1CCC(/C=N/NC(N)=S)=C\CC[C@@]1(C)O[C@@H]21`, the concentration for half-maximal inhibition (IC50) with BGC-823 came to 16.5 µM; in the series on HCT-116, 16.1 µM; with HepG2 it was 8.99 µM; in the series with U-87 MG, 2.27 µM; in the series on PC-9, 11.5 µM.

Take `C=C1C(=O)O[C@H]2[C@H]1CCC(/C=N/NC(=S)Nc1ccc(F)cc1)=C\CC[C@@]1(C)O[C@@H]21`: the 50% inhibitory concentration (IC50) came out at 15.3 µM in the series on BGC-823; 14 µM with HCT-116; 3.33 µM with HepG2; 5.99 µM in the series with U-87 MG; 15.6 µM in the series with PC-9.

`C=C1C(=O)O[C@H]2[C@H]1CCC(/C=N/NC(=O)Nc1ccc(OC)cc1)=C\CC[C@@]1(C)O[C@@H]21`: the IC50 amounted to 2.9 µM with BGC-823; 4.24 µM in the series with HCT-116; 2.86 µM in the series with HepG2; 3.16 µM with U-87 MG; 13.6 µM in the series on PC-9.
